Laboratory results as given in ChEMBL document CHEMBL1147453, “3,4-Dihydroquinazoline derivatives as novel selective T-type Ca2+ channel blockers” (Bioorg Med Chem Lett, 2004).

Experiments:
[1] = Inhibition of LVA T-type [Ca2+] channels of major pelvic ganglion (MPG) neurons at 10 uM; format: functional
Method in brief: (§1)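 Major pelvic ganglion (MPG) neurons, compound at 10 µM. Percent inhibition measured for both LVA (T-type) and HVA (N-type) Ca2+ currents, as part of an ion-channel selectivity screen that also covered Na+ channels.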

[2] = target: T1, Voltage-dependent T-type calcium channel subunit alpha-1G (Homo sapiens, UniProt O43497); test: Concentration of the compounds required for inhibition of HEK293 cells (alpha1G T-type); format: functional, cell-based
T1 sequence (O43497 whole entry): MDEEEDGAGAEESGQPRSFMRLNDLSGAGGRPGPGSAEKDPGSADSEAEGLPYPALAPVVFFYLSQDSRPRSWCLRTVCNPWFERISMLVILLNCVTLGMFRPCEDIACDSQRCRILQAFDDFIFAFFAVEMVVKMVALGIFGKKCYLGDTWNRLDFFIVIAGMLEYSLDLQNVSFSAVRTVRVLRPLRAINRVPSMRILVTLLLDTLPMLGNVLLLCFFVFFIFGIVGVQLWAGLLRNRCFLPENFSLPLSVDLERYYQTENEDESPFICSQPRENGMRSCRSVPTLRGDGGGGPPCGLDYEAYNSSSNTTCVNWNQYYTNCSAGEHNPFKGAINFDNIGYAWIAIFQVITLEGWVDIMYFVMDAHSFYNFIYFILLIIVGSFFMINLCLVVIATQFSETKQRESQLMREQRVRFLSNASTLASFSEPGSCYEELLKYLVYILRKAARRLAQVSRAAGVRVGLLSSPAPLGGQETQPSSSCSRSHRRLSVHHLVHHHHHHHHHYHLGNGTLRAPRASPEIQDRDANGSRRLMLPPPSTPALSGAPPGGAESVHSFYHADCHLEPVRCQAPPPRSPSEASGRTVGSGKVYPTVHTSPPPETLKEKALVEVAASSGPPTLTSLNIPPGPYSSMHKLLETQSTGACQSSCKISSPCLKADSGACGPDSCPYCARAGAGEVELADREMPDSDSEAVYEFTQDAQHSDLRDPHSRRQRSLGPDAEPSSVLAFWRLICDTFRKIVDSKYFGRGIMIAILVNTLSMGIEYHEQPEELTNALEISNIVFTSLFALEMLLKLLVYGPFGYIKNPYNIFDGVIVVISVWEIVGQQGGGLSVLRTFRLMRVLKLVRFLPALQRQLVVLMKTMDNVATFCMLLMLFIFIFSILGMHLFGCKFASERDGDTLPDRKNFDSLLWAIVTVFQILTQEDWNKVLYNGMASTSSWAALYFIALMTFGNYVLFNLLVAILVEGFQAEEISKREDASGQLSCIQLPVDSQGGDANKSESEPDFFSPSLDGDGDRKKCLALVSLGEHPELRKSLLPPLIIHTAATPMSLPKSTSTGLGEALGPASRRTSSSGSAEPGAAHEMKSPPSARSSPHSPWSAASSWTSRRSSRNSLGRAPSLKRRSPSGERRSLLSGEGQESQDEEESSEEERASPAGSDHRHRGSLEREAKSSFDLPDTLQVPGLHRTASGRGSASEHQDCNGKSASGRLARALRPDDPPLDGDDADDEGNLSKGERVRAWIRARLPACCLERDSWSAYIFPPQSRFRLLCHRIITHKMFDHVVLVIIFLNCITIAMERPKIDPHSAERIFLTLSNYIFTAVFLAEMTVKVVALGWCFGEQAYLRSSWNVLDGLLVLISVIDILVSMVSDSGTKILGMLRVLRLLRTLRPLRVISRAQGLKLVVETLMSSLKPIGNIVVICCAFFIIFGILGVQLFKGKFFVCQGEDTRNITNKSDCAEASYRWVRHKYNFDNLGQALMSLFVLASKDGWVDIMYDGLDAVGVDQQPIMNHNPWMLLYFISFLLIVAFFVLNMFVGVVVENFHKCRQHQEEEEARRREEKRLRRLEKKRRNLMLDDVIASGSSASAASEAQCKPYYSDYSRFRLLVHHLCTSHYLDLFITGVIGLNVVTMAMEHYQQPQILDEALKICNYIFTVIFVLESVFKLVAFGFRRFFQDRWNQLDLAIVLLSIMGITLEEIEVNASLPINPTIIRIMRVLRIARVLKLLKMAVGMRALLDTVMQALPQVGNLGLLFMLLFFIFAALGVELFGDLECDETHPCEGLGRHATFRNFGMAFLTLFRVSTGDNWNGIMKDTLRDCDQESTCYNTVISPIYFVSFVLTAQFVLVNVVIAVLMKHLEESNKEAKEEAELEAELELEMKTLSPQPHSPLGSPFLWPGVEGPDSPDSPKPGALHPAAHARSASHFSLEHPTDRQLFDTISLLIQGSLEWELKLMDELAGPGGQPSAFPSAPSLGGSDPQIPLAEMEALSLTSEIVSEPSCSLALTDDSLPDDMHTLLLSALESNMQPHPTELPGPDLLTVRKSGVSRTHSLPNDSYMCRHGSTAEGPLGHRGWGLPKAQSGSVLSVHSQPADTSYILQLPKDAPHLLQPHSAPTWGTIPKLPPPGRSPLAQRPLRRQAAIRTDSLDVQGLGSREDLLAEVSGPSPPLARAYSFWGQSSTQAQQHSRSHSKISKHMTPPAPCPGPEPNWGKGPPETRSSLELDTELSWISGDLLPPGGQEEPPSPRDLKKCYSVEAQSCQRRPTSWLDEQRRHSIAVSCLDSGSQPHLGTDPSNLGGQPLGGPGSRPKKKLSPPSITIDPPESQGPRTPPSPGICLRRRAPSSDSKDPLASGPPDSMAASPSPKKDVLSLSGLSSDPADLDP

[3] = target: Voltage-dependent N-type calcium channel subunit alpha-1B (Homo sapiens) (UniProt Q00975); test: Inhibition of HVA N-type [Ca2+] channels of major pelvic ganglion (MPG) neurons at 10 uM; format: functional; method in brief: as §1
Sequence of Voltage-dependent N-type calcium channel subunit alpha-1B (Homo sapiens) (Q00975 whole entry, looked up): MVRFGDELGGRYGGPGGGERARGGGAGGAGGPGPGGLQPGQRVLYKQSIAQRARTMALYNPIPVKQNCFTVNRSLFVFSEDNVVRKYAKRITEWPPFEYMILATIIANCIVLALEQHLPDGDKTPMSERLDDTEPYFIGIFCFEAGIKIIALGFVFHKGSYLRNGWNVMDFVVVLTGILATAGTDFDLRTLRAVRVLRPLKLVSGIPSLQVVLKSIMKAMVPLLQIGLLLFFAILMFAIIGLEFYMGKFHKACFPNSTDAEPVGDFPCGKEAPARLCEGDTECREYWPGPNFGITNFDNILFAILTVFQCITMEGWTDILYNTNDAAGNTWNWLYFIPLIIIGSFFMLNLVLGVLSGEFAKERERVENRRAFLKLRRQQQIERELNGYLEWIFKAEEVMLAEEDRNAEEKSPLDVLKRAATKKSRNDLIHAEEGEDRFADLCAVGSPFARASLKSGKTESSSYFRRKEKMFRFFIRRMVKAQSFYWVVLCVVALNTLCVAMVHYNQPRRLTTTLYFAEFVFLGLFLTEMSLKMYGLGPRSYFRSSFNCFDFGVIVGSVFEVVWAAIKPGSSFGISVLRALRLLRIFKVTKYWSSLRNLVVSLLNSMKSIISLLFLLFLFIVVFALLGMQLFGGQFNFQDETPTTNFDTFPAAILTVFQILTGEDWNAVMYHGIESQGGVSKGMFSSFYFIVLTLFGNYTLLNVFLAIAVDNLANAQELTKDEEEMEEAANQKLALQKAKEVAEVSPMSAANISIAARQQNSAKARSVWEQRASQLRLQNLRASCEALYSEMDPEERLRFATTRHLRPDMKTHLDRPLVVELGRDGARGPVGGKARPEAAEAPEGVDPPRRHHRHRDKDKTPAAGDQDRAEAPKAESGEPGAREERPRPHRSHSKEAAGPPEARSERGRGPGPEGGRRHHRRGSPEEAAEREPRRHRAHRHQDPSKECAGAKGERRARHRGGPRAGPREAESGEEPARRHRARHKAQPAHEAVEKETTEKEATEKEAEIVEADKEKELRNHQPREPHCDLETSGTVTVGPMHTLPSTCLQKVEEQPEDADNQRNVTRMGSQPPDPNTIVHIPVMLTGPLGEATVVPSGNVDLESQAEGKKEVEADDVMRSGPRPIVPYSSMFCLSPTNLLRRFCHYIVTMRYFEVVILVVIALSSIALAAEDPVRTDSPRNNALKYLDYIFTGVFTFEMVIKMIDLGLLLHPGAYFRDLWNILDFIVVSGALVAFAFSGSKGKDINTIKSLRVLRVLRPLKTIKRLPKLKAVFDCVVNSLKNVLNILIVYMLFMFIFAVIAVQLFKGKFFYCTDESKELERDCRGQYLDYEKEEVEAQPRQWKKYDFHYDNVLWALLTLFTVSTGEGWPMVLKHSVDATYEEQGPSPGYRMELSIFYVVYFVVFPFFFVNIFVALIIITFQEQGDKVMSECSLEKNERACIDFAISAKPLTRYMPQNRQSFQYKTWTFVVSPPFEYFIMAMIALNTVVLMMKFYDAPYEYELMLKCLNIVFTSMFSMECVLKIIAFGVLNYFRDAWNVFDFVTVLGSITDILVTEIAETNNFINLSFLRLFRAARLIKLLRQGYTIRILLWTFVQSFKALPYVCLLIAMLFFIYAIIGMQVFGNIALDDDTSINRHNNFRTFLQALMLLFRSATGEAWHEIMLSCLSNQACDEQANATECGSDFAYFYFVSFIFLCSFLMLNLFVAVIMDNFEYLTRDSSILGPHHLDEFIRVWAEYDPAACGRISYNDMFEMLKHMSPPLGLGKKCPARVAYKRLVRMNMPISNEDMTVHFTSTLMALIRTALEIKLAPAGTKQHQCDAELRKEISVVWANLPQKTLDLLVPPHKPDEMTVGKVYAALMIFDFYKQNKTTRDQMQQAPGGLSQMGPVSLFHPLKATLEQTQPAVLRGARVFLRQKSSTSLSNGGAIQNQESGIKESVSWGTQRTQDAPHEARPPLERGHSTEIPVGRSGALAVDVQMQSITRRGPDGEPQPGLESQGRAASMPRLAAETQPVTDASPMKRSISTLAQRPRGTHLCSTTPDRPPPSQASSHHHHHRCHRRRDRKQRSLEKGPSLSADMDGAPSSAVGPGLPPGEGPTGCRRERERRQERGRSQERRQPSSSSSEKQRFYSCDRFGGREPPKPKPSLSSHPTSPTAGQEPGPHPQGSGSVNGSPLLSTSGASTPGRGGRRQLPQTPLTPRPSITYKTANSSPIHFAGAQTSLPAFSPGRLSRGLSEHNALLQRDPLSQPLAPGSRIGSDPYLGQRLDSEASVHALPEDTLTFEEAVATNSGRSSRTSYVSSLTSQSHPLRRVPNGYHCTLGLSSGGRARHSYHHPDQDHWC

[4] = target: T1, Voltage-dependent T-type calcium channel subunit alpha-1G; test: In vitro inhibition of alpha-1G T-type [Ca2+] channels expressed in HEK293 cells at 10 uM; format: functional, cell-based
Method in brief: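 Whole-cell patch clamp on HEK293 cells expressing α1G T-type Ca2+ channels, test compound at 10 µM. Percent inhibition of T-type current reported as mean ± SEM from repeated runs (n ≥ 3).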

[5] = target: Voltage-dependent T-type calcium channel subunit alpha-1H (Homo sapiens) (UniProt O95180); test: In vitro inhibitory effect on alpha-1H T-type [Ca2+] channels expressed in Xenopus oocytes at 100 uM; format: functional, cell-based; settings: Oocyte
Method in brief: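 Preliminary screen at 100 µM on α1H T-type Ca2+ channels expressed in Xenopus oocytes, recorded by two-electrode voltage clamp. Output is percent inhibition of current.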

[6] = target: T1, Voltage-dependent T-type calcium channel subunit alpha-1G; test: In vitro inhibition of alpha-1G T-type [Ca2+] channels expressed in HEK293 cells; format: functional, cell-based
Method in brief: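 α1G T-type Ca2+ currents recorded in HEK293 cells by whole-cell patch clamp. IC50 is the molar concentration giving 50% inhibition of α1G current, obtained by fitting raw data to dose–response curves.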

IC50 [2]	inhibition [4]	inhibition [5]	Structure (SMILES)	also measured
14.4 µM	43.5%	66.8%	Nc1ccc(CNC(=O)CC2c3ccccc3N=C(N3CCCCC3)N2c2ccccc2)cc1 (stereo unspecified)	inhibition at 10 µM [1]: 4.7%; inhibition [3]: 18.4%
		15%	CN1CCN(C2=Nc3ccccc3C(CC(=O)O)N2c2ccccc2)CC1 (stereo unspecified)	
	95.9%	86%	COCC(=O)O[C@]1(CCN(C)CCCc2nc3ccccc3[nH]2)CCc2cc(F)ccc2[C@@H]1C(C)C	
		8%	O=C(O)CC1c2ccccc2N=C(N2CCCCC2)N1c1ccccc1 (stereo unspecified)	
0.25 µM	89.9%	84.7%	Cc1ccc(S(=O)(=O)Nc2ccc(CNC(=O)CC3c4ccccc4N=C(N4CCCCC4)N3c3ccccc3)cc2)cc1 (stereo unspecified)	inhibition at 10 µM [1]: 29%; inhibition [3]: 38.7%
10.7 µM		51.5%	COC(=O)CC1c2ccccc2N=C(c2ccccc2)N1c1ccccc1 (stereo unspecified)	inhibition [6]: 50%
		20.9%	O=C(CC1c2ccccc2N=C(N2CCOCC2)N1c1ccccc1)OCc1ccccc1 (stereo unspecified)	
		14.2%	O=C(CC1c2ccccc2N=C(c2ccccc2)N1c1ccccc1)OCc1ccccc1 (stereo unspecified)	
21.6 µM	40.5%	63.8%	O=C(CC1c2ccccc2N=C(N2CCOCC2)N1c1ccccc1)NCc1ccccc1 (stereo unspecified)	
27.7 µM	18.3%	11.5%	COC(=O)CC1c2ccccc2N=C(N2CCCCC2)N1c1ccccc1 (stereo unspecified)	
		7.2%	O=C(O)CC1c2ccccc2N=C(c2ccccc2)N1c1ccccc1 (stereo unspecified)	
		15.6%	O=C(CC1c2ccccc2N=C(N2CCCCC2)N1c1ccccc1)OCc1ccccc1 (stereo unspecified)	
		0%	COC(=O)CC1c2ccccc2N=C(N2CCOCC2)N1C(C)C (stereo unspecified)	
2.5 µM	92.3%	91.9%	O=C(CC1c2ccccc2N=C(N2CCCCC2)N1c1ccccc1)NCc1ccc([N+](=O)[O-])cc1 (stereo unspecified)	inhibition at 10 µM [1]: 37.7%; inhibition [3]: 32.2%
		0%	COC(=O)CC1c2ccccc2N=C(N2CCN(C)CC2)N1C(C)C (stereo unspecified)	
		12.2%	COC(=O)CC1c2ccccc2N=C(N2CCOCC2)N1C1CCCCC1 (stereo unspecified)	
		27%	COC(=O)CC1c2ccccc2N=C(N2CCCCC2)N1C1CCCCC1 (stereo unspecified)	
35.8 µM	29%	70.3%	CN1CCN(C2=Nc3ccccc3C(CC(=O)NCc3ccccc3)N2c2ccccc2)CC1 (stereo unspecified)	
		15%	COC(=O)CC1c2ccccc2N=C(N2CCN(C)CC2)N1c1ccccc1 (stereo unspecified)	
		8%	COC(=O)CC1c2ccccc2N=C(N2CCCCC2)N1C(C)C (stereo unspecified)	
		9%	O=C(O)CC1c2ccccc2N=C(N2CCOCC2)N1c1ccccc1 (stereo unspecified)	
0.9 µM	90.1%	77%	O=C(CC1c2ccccc2N=C(N2CCCCC2)N1c1ccccc1)NCc1ccccc1 (stereo unspecified)	inhibition at 10 µM [1]: 76%; inhibition [3]: 12%
0.2 µM	89%	80.5%	O=C(CC1c2ccccc2N=C(N2CCCCC2)N1c1ccccc1)NCc1ccc(NS(=O)(=O)c2ccc(F)cc2)cc1 (stereo unspecified)	inhibition at 10 µM [1]: 49.6%; inhibition [3]: 50.8%
		14%	COC(=O)CC1c2ccccc2N=C(N2CCOCC2)N1c1ccccc1 (stereo unspecified)	
		32.7%	CN1CCN(C2=Nc3ccccc3C(CC(=O)OCc3ccccc3)N2c2ccccc2)CC1 (stereo unspecified)	
		14.8%	O=C(CC1c2ccccc2N=C(c2ccccc2)N1c1ccccc1)NCc1ccccc1 (stereo unspecified)	

Structure (SMILES)	IC50 [2]	inhibition [4]	inhibition [5]	also measured
COC(=O)CC1c2ccccc2N=C(N2CCN(C)CC2)N1C1CCCCC1 (stereo unspecified)			3%	
